In ChEMBL document CHEMBL3612059, “Synthesis of 1,2-benzisoxazole tethered 1,2,3-triazoles that exhibit anticancer activity in acute myeloid leukemia cell lines by inhibiting histone deacetylases, and inducing p21 and tubulin acetylation” (Bioorg Med Chem, 2015):
Activity calls are given as the source filed them. The rule behind the calls is not given here.

Assays:
MOLM-14 [1] = experiment: Induction of apoptosis in human MOLM14 cells assessed as necrotic cells at 5 uM after 72 hrs by Annexin V-FITC/propidium iodide staining-based flow cytometric analysis (reference value: 1%); assay type: functional
Procedure, shortened: (§1)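 100,000 cells per well treated with 2.5, 5.0 or 10 μM for 72 h. Washed in ice-cold Ca/Mg-free PBS, resuspended in 100 μl binding buffer, stained with 5 μl PI plus 3 μl annexin V-FITC for 15 min in the dark, then read immediately by flow cytometry. Quadrants scored as live, early apoptotic, late apoptotic and necrotic.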

MOLM-14 [2] = experiment: Induction of apoptosis in human MOLM14 cells assessed as late apoptotic cells at 10 uM after 72 hrs by Annexin V-FITC/propidium iodide staining-based flow cytometric analysis (reference value: 2%); assay type: functional; procedure, shortened: as §1
MOLM-14 [3] = experiment: Induction of apoptosis in human MOLM14 cells assessed as necrotic cells at 10 uM after 72 hrs by Annexin V-FITC/propidium iodide staining-based flow cytometric analysis (reference value: 1%); assay type: functional; procedure, shortened: as §1
MV4-11 [4] = experiment: Induction of apoptosis in human MV4-11 cells assessed as early apoptotic cells at 2.5 uM after 72 hrs by Annexin V-FITC/propidium iodide staining-based flow cytometric analysis (reference value: 7%); assay type: functional; procedure, shortened: as §1
MV4-11 [5] = experiment: Induction of apoptosis in human MV4-11 cells assessed as late apoptotic cells at 2.5 uM after 72 hrs by Annexin V-FITC/propidium iodide staining-based flow cytometric analysis (reference value: 2%); assay type: functional; procedure, shortened: as §1
MV4-11 [6] = experiment: Induction of apoptosis in human MV4-11 cells assessed as necrotic cells at 5 uM after 72 hrs by Annexin V-FITC/propidium iodide staining-based flow cytometric analysis relative to control; assay type: functional
Procedure, shortened: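 MV4-11 cells (RPMI, 10 % FBS, 37 °C, 5 % CO2), 100,000 per well, exposed to PTB at 2.5, 5.0 or 10 μM for 72 h. Washed in ice-cold Ca/Mg-free PBS, stained with annexin V-FITC and PI in 1X binding buffer for 15 min in the dark, then read at once by flow cytometry. Necrotic cells are the annexin-negative/PI-positive quadrant.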

MV4-11 [7] = experiment: Induction of apoptosis in human MV4-11 cells assessed as early apoptotic cells at 10 uM after 72 hrs by Annexin V-FITC/propidium iodide staining-based flow cytometric analysis (reference value: 7%); assay type: functional; procedure, shortened: as §1
MOLM-14 [8] = experiment: Upregulation of p21 protein expression in human MOLM14 cells by Western blot analysis; assay type: functional, cell-based
MV4-11 [9] = experiment: Upregulation of p21 protein expression in human MV4-11 cells by Western blot analysis; assay type: functional, cell-based
MV4-11 [10] = experiment: Cytotoxicity against human MV4-11 cells assessed as cell viability after 24 to 96 hrs by MTT assay; assay type: functional, cell-based
Procedure, shortened: (§2)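 AML cells kept in RPMI with 10 % FBS and 1 % penicillin-streptomycin at 37 °C, 5 % CO₂, mycoplasma-screened. Seeded at 8,000 cells/well across a range of concentrations and read at several times up to 96 h. MTT added to 0.5 mg/ml final for 3 h at 37 °C, formazan dissolved in SDS-HCl, absorbance read at 570 nm. IC50 taken from the dose-response curves.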

MOLM-14 [11] = experiment: Cytotoxicity against human MOLM14 cells assessed as cell viability at 0.25 to 5 uM by MTT assay; assay type: functional, cell-based; procedure, shortened: as §2
MV4-11 [12] = experiment: Cytotoxicity against human MV4-11 cells assessed as cell viability at 0.25 to 5 uM by MTT assay; assay type: functional, cell-based; procedure, shortened: as §2
MV4-11 [13] = experiment: Cell cycle arrest in human MV4-11 cells assessed as accumulation at G2/M phase after 72 hrs by propidium iodide staining-based flow cytometric analysis; assay type: functional
Procedure, shortened: (§3)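 Cells in RPMI with 10 % FBS at 37 °C, 5 % CO₂; treated up to 72 h, washed in cold PBS, fixed in -20 °C-precooled 70 % ethanol at 4 °C. Stained with 50 µg/ml PI, 1 % Triton X-100 and 20 µg/ml RNase A in PBS, 30 min, 37 °C, dark. Cell-cycle phases read by flow cytometry; three independent experiments, mean ± SD.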

MV4-11 [14] = experiment: Cell cycle arrest in human MV4-11 cells assessed as accumulation at sub-G1 phase after 72 hrs by propidium iodide staining-based flow cytometric analysis; assay type: functional; procedure, shortened: as §3
MOLM-14 [15] = experiment: Cell cycle arrest in human MOLM14 cells assessed as decrease in cells level at G1 phase after 72 hrs by propidium iodide staining-based flow cytometric analysis; assay type: functional; procedure, shortened: as §3
MV4-11 [16] = experiment: Cell cycle arrest in human MV4-11 cells assessed as decrease in cells level at G1 phase after 72 hrs by propidium iodide staining-based flow cytometric analysis; assay type: functional; procedure, shortened: as §3
MOLM-14 [17] = experiment: Induction of apoptosis in human MOLM14 cells assessed as early apoptotic cells at 2.5 uM after 72 hrs by Annexin V-FITC/propidium iodide staining-based flow cytometric analysis (reference value: 7%); assay type: functional; procedure, shortened: as §1
MOLM-14 [18] = experiment: Induction of apoptosis in human MOLM14 cells assessed as late apoptotic cells at 2.5 uM after 72 hrs by Annexin V-FITC/propidium iodide staining-based flow cytometric analysis (reference value: 2%); assay type: functional; procedure, shortened: as §1
MOLM-13 (Homo sapiens) [19] = experiment: Induction of apoptosis in human MOLM13 cells after 72 hrs by Annexin V-FITC/propidium iodide staining-based flow cytometric analysis
MOLM-13 (Homo sapiens) [20] = experiment: Induction of apoptosis in human MOLM13 cells assessed as upregulation of cleaved PARP expression after 24 hrs by Western blot analysis
MOLM-13 (Homo sapiens) [21] = experiment: Induction of apoptosis in human MOLM13 cells assessed as upregulation of cleaved caspase-9 expression after 24 hrs by Western blot analysis
MOLM-13 (Homo sapiens) [22] = experiment: Induction of apoptosis in human MOLM13 cells assessed as necrotic cells at 2.5 uM after 72 hrs by Annexin V-FITC/propidium iodide staining-based flow cytometric analysis (reference value: 3%)
MOLM-13 (Homo sapiens) [23] = experiment: Induction of apoptosis in human MOLM13 cells assessed as late apoptotic cells at 5 uM after 72 hrs by Annexin V-FITC/propidium iodide staining-based flow cytometric analysis (reference value: 7%)
MOLM-13 (Homo sapiens) [24] = experiment: Induction of apoptosis in human MOLM13 cells assessed as late apoptotic cells at 10 uM after 72 hrs by Annexin V-FITC/propidium iodide staining-based flow cytometric analysis (reference value: 7%)
MOLM-13 (Homo sapiens) [25] = experiment: Induction of apoptosis in human MOLM13 cells assessed as late apoptotic cells at 2.5 uM after 72 hrs by Annexin V-FITC/propidium iodide staining-based flow cytometric analysis (reference value: 7%)
MOLM-13 (Homo sapiens) [26] = experiment: Induction of apoptosis in human MOLM13 cells assessed as early apoptotic cells at 5 uM after 72 hrs by Annexin V-FITC/propidium iodide staining-based flow cytometric analysis (reference value: 11%)
MOLM-13 (Homo sapiens) [27] = experiment: Induction of apoptosis in human MOLM13 cells assessed as early apoptotic cells at 2.5 uM after 72 hrs by Annexin V-FITC/propidium iodide staining-based flow cytometric analysis (reference value: 11%)

With `c1ccc(Oc2ccc(-c3cn(-c4noc5ccccc45)nn3)cc2)cc1` the Activity (MOLM-14 [1]) was 7%, the Activity (MOLM-14 [2]) was 30% and the Activity (MOLM-14 [3]) was 10%. For the same compound, the Activity (MV4-11 [4]) was 9%, the Activity (MV4-11 [5]) was 15% and the Activity (MV4-11 [6]) was 3%. The Activity (MV4-11 [7]) was 20%, the Activity (MOLM-14 [8]) was “Active” and the Activity (MV4-11 [9]) was “Active”. For the same compound, the Activity (MV4-11 [10]) was “Dose-dependent effect”, the Activity (MOLM-14 [11]) was “Dose-dependent effect” and the Activity (MV4-11 [12]) was “Dose-dependent effect”. For the same compound, the Activity (MV4-11 [13]) was “Active”, the Activity (MV4-11 [14]) was “Active” and the Activity (MOLM-14 [15]) was “Active”. For the same compound, the Activity (MV4-11 [16]) was “Active”, the Activity (MOLM-14 [17]) was 12% and the Activity (MOLM-14 [18]) was 26%. For the same compound, the Activity (MOLM-13 (Homo sapiens) [19]) was “Dose-dependent effect”, the Activity (MOLM-13 (Homo sapiens) [20]) was “Dose-dependent effect” and the Activity (MOLM-13 (Homo sapiens) [21]) was “Dose-dependent effect”. It also gave an Activity (MOLM-13 (Homo sapiens) [22]) of 14%, an Activity (MOLM-13 (Homo sapiens) [23]) of 26% and an Activity (MOLM-13 (Homo sapiens) [24]) of 35%. It also gave an Activity (MOLM-13 (Homo sapiens) [25]) of 20%, an Activity (MOLM-13 (Homo sapiens) [26]) of 19% and an Activity (MOLM-13 (Homo sapiens) [27]) of 15%.
